From ChEMBL document CHEMBL2151034, “Synthesis, biological evaluation and molecular docking studies of 3-(triazolyl)-coumarin derivatives: effect on inducible nitric oxide synthase” (Eur J Med Chem, 2012)
Calls of active or inactive are those of the source. The rule behind the calls is not given here.

What was measured:
[1] = tested on: Neutrophil; assay: Antiinflammatory activity in Wistar rat neutrophils assessed as inhibition of LPS-stimulated PGE2 production at 1000 uM after 18 hrs by ELISA; type: functional, cell-based
How it was run: (§1)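 Glycogen-elicited peritoneal neutrophils from male Wistar rats, 1 × 10⁶ cells, 18 h at 37 °C in 5% CO2 with or without E. coli LPS (serotype 026:B6). Compounds given at the same time, dissolved in HBSS; HBSS-treated cells serve as control. Nitrite measured by Griess reaction (absorbance at 550 nm, 10 min). PGE2 measured by ELISA in supernatant stored frozen at −80 °C. Mean ± s.e.m. of 4 independent assays.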

[2] = tested on: Neutrophil; assay: Antiinflammatory activity in Wistar rat neutrophils assessed as inhibition of LPS-stimulated PGE2 production at 100 uM after 18 hrs by ELISA; type: functional, cell-based; how it was run: as §1
[3] = tested on: Neutrophil; assay: Antiinflammatory activity in Wistar rat neutrophils assessed as inhibition of LPS-stimulated NO production at 10 to 100 uM after 18 hrs by Griess method; type: functional, cell-based; how it was run: as §1
[4] = molecular target: Nitric oxide synthase, inducible (Rattus norvegicus) (UniProt Q06518); assay: Inhibition of iNOS in LPS-stimulated Wistar rat neutrophils assessed as decrease in total NOS activity at 100 uM after 18 hrs by enzymatic assay
Chain of Nitric oxide synthase, inducible (Rattus norvegicus) (Q06518 whole entry): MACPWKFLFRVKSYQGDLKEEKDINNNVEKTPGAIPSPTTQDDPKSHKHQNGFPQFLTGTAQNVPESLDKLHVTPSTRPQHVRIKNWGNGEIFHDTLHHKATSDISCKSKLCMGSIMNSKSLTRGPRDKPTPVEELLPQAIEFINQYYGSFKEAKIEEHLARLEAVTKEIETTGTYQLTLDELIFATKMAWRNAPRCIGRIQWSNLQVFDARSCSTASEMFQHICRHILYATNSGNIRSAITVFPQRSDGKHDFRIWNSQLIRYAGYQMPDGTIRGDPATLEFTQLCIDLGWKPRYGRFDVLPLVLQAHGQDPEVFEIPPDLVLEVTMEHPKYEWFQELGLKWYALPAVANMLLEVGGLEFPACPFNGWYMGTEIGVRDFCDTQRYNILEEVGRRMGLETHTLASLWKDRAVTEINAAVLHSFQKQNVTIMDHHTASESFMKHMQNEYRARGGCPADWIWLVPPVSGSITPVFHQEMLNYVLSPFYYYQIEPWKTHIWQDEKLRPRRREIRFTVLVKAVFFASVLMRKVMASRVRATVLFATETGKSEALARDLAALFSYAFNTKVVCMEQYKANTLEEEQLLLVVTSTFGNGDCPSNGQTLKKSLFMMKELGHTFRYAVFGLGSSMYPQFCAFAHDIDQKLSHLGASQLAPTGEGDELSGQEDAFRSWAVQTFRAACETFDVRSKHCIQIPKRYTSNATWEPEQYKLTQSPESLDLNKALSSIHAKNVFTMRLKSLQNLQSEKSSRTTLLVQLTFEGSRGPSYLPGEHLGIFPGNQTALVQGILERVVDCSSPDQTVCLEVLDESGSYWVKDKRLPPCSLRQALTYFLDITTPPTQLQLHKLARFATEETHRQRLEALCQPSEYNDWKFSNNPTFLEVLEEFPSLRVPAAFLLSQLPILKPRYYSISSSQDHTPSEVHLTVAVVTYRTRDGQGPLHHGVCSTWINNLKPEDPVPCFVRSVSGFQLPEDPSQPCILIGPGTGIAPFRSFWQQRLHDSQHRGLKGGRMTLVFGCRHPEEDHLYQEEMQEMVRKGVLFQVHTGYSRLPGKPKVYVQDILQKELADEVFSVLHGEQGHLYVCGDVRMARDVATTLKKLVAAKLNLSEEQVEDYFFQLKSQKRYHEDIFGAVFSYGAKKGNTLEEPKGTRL
How it was run: (§2)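 Neutrophils treated 18 h with LPS and compound, then homogenized in cold 50 mM Tris-HCl pH 7.4 with 1 mM PMSF and 1 mM L-citrulline. Homogenates incubated 30 min at 37 °C with 1 mM NADPH. Activity expressed as pmol L-citrulline/min/mg protein, with protein by Bradford. Calcium-independent (iNOS) activity defined by omitting CaCl2 and adding 1 mM EGTA; 1 mM L-NAME used as control. Mean ± s.e.m., n = 4.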

[5] = tested on: Neutrophil; assay: Antiinflammatory activity in Wistar rat neutrophils assessed as reduction of LPS-stimulated TNFalpha production at 100 uM after 18 hrs by ELISA; type: functional, cell-based
How it was run: (§3)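 Rat peritoneal neutrophils elicited by intraperitoneal oyster glycogen, 1 × 10⁶ cells, incubated 18 h at 37 °C in 5% CO2 in medium alone (basal) or with LPS, with compounds in HBSS added at the same time. Supernatant frozen at −80 °C. TNF-α and PGE2 quantified by ELISA in pg/ml. Compared against HBSS-treated cells. Mean ± s.e.m. of 4 independent assays.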

[6] = tested on: Neutrophil; assay: Inhibition of iNOS expression in Wistar rat neutrophils assessed as reduction of NO production after 18 hrs by Western blot analysis; type: functional, cell-based
How it was run: (§4)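 Glycogen-elicited Wistar rat neutrophils, 1 × 10⁶ cells, incubated 18 h with LPS plus compound or control. Protein: homogenate in 50 mM Tris pH 7.4 with PMSF, 50 µg run on 7% SDS-PAGE, blocked with casein, mouse monoclonal anti-iNOS at 500 ng/mL, HRP chemiluminescence, densitometry normalized to β-actin. mRNA: real-time PCR against GAPDH, quantified by the Liu and Saint method. Mean ± s.e.m. of 4 independent assays.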

[7] = Induction of apoptosis in Wistar rat neutrophils; type: cell-based; details: neutrophil
[8] = molecular target: T1, Nitric oxide synthase 3 (Rattus norvegicus) (UniProt Q62600); assay: Inhibition of eNOS in rat PMEC assessed as reduction in nitrite level at 100 uM after 48 hrs by Griess method
T1 sequence (whole entry): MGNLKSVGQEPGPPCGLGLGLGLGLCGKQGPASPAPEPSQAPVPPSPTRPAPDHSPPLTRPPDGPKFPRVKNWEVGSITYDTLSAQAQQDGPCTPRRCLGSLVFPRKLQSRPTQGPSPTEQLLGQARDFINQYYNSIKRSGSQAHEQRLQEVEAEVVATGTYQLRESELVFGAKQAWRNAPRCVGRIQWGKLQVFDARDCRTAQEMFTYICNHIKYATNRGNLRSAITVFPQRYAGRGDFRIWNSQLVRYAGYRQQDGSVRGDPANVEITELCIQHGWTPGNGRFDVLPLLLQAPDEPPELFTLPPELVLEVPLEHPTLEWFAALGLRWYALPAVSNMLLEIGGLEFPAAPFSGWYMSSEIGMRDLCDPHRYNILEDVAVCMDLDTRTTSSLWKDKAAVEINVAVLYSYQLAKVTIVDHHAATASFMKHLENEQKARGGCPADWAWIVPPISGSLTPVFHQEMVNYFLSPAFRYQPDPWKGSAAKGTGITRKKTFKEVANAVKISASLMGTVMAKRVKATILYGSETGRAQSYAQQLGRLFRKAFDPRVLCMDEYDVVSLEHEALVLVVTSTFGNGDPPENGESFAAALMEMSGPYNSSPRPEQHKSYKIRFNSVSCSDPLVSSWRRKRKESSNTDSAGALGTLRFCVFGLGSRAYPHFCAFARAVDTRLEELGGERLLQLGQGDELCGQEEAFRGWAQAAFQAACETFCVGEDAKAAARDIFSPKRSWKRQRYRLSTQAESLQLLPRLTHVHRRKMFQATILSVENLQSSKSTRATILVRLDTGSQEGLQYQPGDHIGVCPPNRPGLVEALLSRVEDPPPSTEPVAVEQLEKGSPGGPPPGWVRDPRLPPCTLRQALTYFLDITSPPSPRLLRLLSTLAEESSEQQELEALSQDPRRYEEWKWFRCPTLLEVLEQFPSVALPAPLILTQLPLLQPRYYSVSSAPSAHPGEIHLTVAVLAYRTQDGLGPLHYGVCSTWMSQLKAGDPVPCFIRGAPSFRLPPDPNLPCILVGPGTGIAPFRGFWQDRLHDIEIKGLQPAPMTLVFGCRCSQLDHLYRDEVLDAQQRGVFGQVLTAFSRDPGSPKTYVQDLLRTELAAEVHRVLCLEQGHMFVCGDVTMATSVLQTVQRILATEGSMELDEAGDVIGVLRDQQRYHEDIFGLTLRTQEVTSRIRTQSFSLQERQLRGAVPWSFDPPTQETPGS
How it was run: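 Primary microvascular endothelial cells from rat cremaster muscle explants, grown in DMEM with 20% fetal calf serum and used at confluence after subculture. Incubated 48 h at 37 °C in 5% CO2 without LPS, with coumarin compounds or L-NAME at 100 µM. Nitrite in supernatant measured by Griess reaction at 550 nm. Mean ± s.e.m. of 4 independent assays.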

[9] = tested on: Neutrophil; assay: Inhibition of LPS-induced iNOS expression in Wistar rat neutrophils assessed as reduction of NO production after 18 hrs by Western blot analysis; type: functional, cell-based; how it was run: as §4
[10] = molecular target: Nitric oxide synthase, inducible (Rattus norvegicus) (UniProt Q06518); assay: Inhibition of iNOS activity in LPS-stimulated Wistar rat neutrophils at 100 uM after 18 hrs by enzymatic assay; how it was run: as §2
[11] = tested on: Neutrophil; assay: Antiinflammatory activity in Wistar rat neutrophils assessed as reduction of TNFalpha production at 100 uM after 18 hrs by ELISA; type: functional, cell-based; how it was run: as §3
[12] = Induction of PGE2 production in Wistar rat neutrophils at 100 uM after 18 hrs by ELISA; type: cell-based; details: neutrophil; how it was run: as §3
[13] = tested on: Neutrophil; assay: Antiinflammatory activity in Wistar rat neutrophils assessed as inhibition of LPS-stimulated TNFalpha production at 1000 uM after 18 hrs by ELISA; type: functional, cell-based; how it was run: as §3
[14] = Cytotoxicity against Wistar rat neutrophils assessed as cell viability; type: cell-based, Neutrophil; details: read-out: Activity
[15] = Induction of necrosis in Wistar rat neutrophils; type: cell-based; details: neutrophil
[16] = tested on: Rattus norvegicus; assay: Antiinflammatory activity in LPS-induced rat subcutaneous dorsal inflamed tissue assessed as reduction of neutrophil recruitment at 50 mg/kg, ip after 4 hrs post LPS challenge by Giemsa staining; type: functional, organism-based; set-up: dose 50 mg/kg
How it was run: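 Rat dorsal air pouch: 10 mL sterile air injected subcutaneously, refilled with 10 mL on day 7. On day 10, 50 mg/kg in 1 mL sterile PBS was given intraperitoneally (per methods) at the same time as LPS (1.5 mg/mL) was injected into the pouch; controls got PBS. Exudate leukocytes were counted 4 h later by Neubauer chamber and dyed smears. Mean ± s.e.m., 3 animals/group.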

[17] = Inhibition of LPS-stimulated NO production in Wistar rat neutrophils at 10 uM after 18 hrs by Griess method; details: neutrophil
[18] = Induction of TNFalpha production in Wistar rat neutrophils at 100 uM after 18 hrs by ELISA relative to vehicle-treated control; type: cell-based; details: neutrophil; how it was run: as §3
[19] = tested on: Neutrophil; assay: Inhibition of LPS-induced iNOS gene expression in Wistar rat neutrophils assessed as decrease in mRNA level after 18 hrs by real-time PCR analysis; type: functional, cell-based; how it was run: as §4
[20] = tested on: Neutrophil; assay: Inhibition of LPS-induced cytoplasmic iNOS expression in Wistar rat neutrophils assessed as decrease in protein level after 18 hrs by Western blot analysis; type: functional, cell-based; how it was run: as §4

With `CCCCCCCCCCn1cc(-c2cc3ccccc3oc2=O)nn1` the inhibition [1] was “inactive”, the inhibition [2] was “inactive” and the inhibition [3] was “Active”. The inhibition [4] was “Active”, the Activity [5] was “inactive” and the inhibition [6] was “Active”. For the same compound, the Activity [7] was “Non-toxic”, the inhibition [8] was “inactive” and the inhibition [9] was “Active”. The inhibition [10] was “Active”, the Activity [11] was “inactive” and the Activity [12] was “Toxic”. For the same compound, the inhibition [13] was “inactive”, the viability [14] was over 90% and the Activity [15] was “Non-toxic”.

In the case of `N=C(N)NN`, the Activity [16] is reported as “Active”.

In the case of `CCCCCCCCn1cc(-c2cc3ccccc3oc2=O)nn1`, the inhibition [1] is reported as “inactive”, the inhibition [2] is reported as “inactive” and the inhibition [3] is reported as “Active”. For the same compound, the inhibition [4] was “Active”, the Activity [5] was “inactive” and the inhibition [6] was “Active”. For the same compound, the Activity [7] was “Non-toxic”, the inhibition [8] was “inactive” and the inhibition [9] was “Active”. For the same compound, the inhibition [10] was “Active”, the Activity [11] was “inactive” and the Activity [12] was “Toxic”. For the same compound, the inhibition [13] was “inactive”, the viability [14] was over 90% and the Activity [15] was “Non-toxic”.

In the case of `CCCCCCn1cc(-c2cc3ccccc3oc2=O)nn1`, the Activity [17] is reported as “Toxic”, the inhibition [1] is reported as “inactive” and the inhibition [2] is reported as “inactive”. For the same compound, the inhibition [4] was “Active”, the Activity [5] was “inactive” and the inhibition [6] was “Active”. The Activity [7] was “Non-toxic”, the inhibition [8] was “Active” and the inhibition [9] was “Active”. The inhibition [10] was “Active”, the Activity [11] was “inactive” and the inhibition [13] was “inactive”. For the same compound, the Activity [18] was “Toxic”, the viability [14] was over 90% and the Activity [15] was “Non-toxic”.

In the case of `COC(=O)[C@@H](N)CCCNC(=N)N[N+](=O)[O-]`, the inhibition [8] is reported as “Active”.

For `O=c1oc2ccccc2cc1-c1cn(-c2ccccc2)nn1`, the inhibition [1] was “inactive”, the inhibition [2] was “inactive” and the inhibition [3] was “Active”. The inhibition [4] was “Active”, the Activity [5] was “inactive” and the inhibition [6] was “Active”. The Activity [7] was “Non-toxic”, the inhibition [8] was “inactive” and the inhibition [9] was “Active”. The inhibition [10] was “Active”, the Activity [11] was “inactive” and the Activity [16] was “Active”. The inhibition [13] was “inactive”, the viability [14] was over 90% and the inhibition [19] was “Active”. The Activity [15] was “Non-toxic” and the inhibition [20] was “Active”.
